# Calls of active or inactive are those of the source. No cut-off for these calls is given here.
# Assays:
# Aspergillus fumigatus [1] = test: Inhibition of metabolite production in Aspergillus fumigatus ATCC 204305 assessed as lowest drug concentration required to inhibit 50% malate production after 48 hrs in presence of 2 % glucose by NMR spectroscopy; format: functional
# How it was run: (§1)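 Cultures grown in RPMI 1640-2% glucose-MOPS with drug series, 48 h. Culture media analysed by 600-MHz ¹H NMR. MEP taken from stack plots and peak integrals of resolved resonances, as lowest drug concentration suppressing nutrient use or metabolite production by ≥50%. Alternative MEP: lowest concentration raising fumarate >50%.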
# Aspergillus niger [2] = test: Antifungal activity against Aspergillus niger isolate 05-290-2479 assessed as lowest drug concentration resulting in aberrant hyphal growth after 48 hrs by broth microdilution method; format: functional
# How it was run: (§2)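 Caspofungin tested by modified CLSI M38-A microdilution in RPMI 1640 plus 2% glucose, l-glutamine, MOPS pH 7. Serial dilutions 0.03125 to 16 μg/ml; duplicate plates. MEC = lowest concentration giving aberrant hyphal growth on inverted-microscope examination, read at 48 h.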
# Aspergillus flavus [3] = test: Increase in metabolite production in Aspergillus flavus isolate 05-314-1100 assessed as lowest drug concentration required to increase >50% fumarate production after 48 hrs in presence of 2 % glucose by NMR spectroscopy; format: functional; how it was run: as §1
# Aspergillus nidulans [4] = test: Antifungal activity against Aspergillus nidulans isolate 05-326-1785 assessed as lowest drug concentration resulting in aberrant hyphal growth after 72 hrs by broth microdilution method; format: functional
# Aspergillus niger [5] = test: Inhibition of metabolite production in Aspergillus niger isolate 05-290-2479 assessed as lowest drug concentration required to inhibit 50% citrate production after 48 hrs in presence of 2 % glucose by NMR spectroscopy; format: functional; how it was run: as §1
# Aspergillus fumigatus [6] = test: Antifungal activity against Aspergillus fumigatus ATCC 204305 assessed as lowest drug concentration resulting in aberrant hyphal growth after 72 hrs by broth microdilution method; format: functional
# Aspergillus niger [7] = test: Inhibition of metabolite production in Aspergillus niger isolate 05-112-3701 assessed as lowest drug concentration required to inhibit 50% citrate production after 48 hrs in presence of 2 % glucose by NMR spectroscopy; format: functional; how it was run: as §1
# Aspergillus fumigatus [8] = test: Inhibition of metabolite production in Aspergillus fumigatus ATCC 204305 assessed as lowest drug concentration required to inhibit 50% malate production after 72 hrs in presence of 2 % glucose by NMR spectroscopy; format: functional
# How it was run: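 Caspofungin dilutions with A. fumigatus ATCC 204305 in RPMI 1640-2% glucose-MOPS, incubated 72 h. ¹H NMR of medium. MEP = lowest concentration giving ≥50% fall in malate, glycine betaine or fumarate peak areas.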
# Aspergillus fumigatus [9] = test: Inhibition of metabolite production in Aspergillus fumigatus ATCC 204305 assessed as lowest drug concentration required to inhibit 50% malate production after 48 hrs in presence of 0.2 % glucose by NMR spectroscopy; format: functional
# How it was run: (§3)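 A. fumigatus ATCC 204305 incubated 48 h and 72 h with caspofungin in RPMI 1640 containing 0.2% glucose instead of 2%. ¹H NMR of medium. MEP from malate peak area, taken at ≥50% reduction.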
# Aspergillus terreus [10] = test: Antifungal activity against Aspergillus terreus isolate 04-188-2548 assessed as lowest drug concentration resulting in aberrant hyphal growth after 48 hrs by broth microdilution method; format: functional; how it was run: as §2
# Aspergillus flavus [11] = test: Increase in metabolite production in Aspergillus flavus ATCC 204304 assessed as lowest drug concentration required to increase >50% fumarate production after 48 hrs in presence of 2 % glucose by NMR spectroscopy; format: functional; how it was run: as §1
# Aspergillus terreus [12] = test: Inhibition of metabolite production in Aspergillus terreus isolate 06-059-2428 assessed as lowest drug concentration required to inhibit 50% ethanol production after 48 hrs in presence of 2 % glucose by NMR spectroscopy; format: functional; how it was run: as §1
# Aspergillus nidulans [13] = test: Inhibition of metabolite production in Aspergillus nidulans isolate 05-326-1785 assessed as lowest drug concentration required to inhibit 50% fumarate production after 72 hrs in presence of 2 % glucose by NMR spectroscopy; format: functional
# How it was run: (§4)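 A. nidulans grows slowly, so spectra were recorded after 72 h incubation in RPMI 1640-2% glucose-MOPS with drug dilutions. 600-MHz ¹H NMR of culture medium. Fumarate peak integrals plotted against drug concentration. MEP = lowest concentration with ≥50% fall in fumarate.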
# Aspergillus fumigatus [14] = test: Inhibition of metabolite production in Aspergillus fumigatus isolate 06-067-1639 assessed as inhibition of glycine betaine production at => 1 ug/ml; format: functional, organism-based
# Aspergillus fumigatus [15] = test: Inhibition of metabolite production in Aspergillus fumigatus ATCC 204305 assessed as lowest drug concentration required to inhibit 50% glycine betain, fumarate, malate production after 48 hrs in presence of 2 % glucose by NMR spectroscopy; format: functional; how it was run: as §1
# Aspergillus fumigatus [16] = test: Increase in metabolite production in Aspergillus fumigatus ATCC 204305 assessed as paradoxical increase in glycine betaine, fumarate and succinate level at >= 0.5 ug/ml after 48 hrs
# Aspergillus flavus [17] = test: Antifungal activity against Aspergillus flavus ATCC 204304 assessed as lowest drug concentration resulting in aberrant hyphal growth after 48 hrs by broth microdilution method; format: functional; how it was run: as §2
# Aspergillus fumigatus [18] = test: Antifungal activity against Aspergillus fumigatus isolate 06-067-1639 assessed as lowest drug concentration resulting in aberrant hyphal growth after 48 hrs by broth microdilution method; format: functional; how it was run: as §2
# Aspergillus terreus [19] = test: Inhibition of metabolite production in Aspergillus terreus isolate 04-188-2548 assessed as lowest drug concentration required to inhibit 50% ethanol, malate production after 48 hrs in presence of 2 % glucose by NMR spectroscopy; format: functional; how it was run: as §1
# Aspergillus fumigatus [20] = test: Inhibition of metabolite production in Aspergillus fumigatus isolate 06-067-1639 assessed as inhibition of malate and fumarate production at 2 to 4 ug/ml; format: functional
# Aspergillus fumigatus [21] = test: Antifungal activity against Aspergillus fumigatus ATCC 204305 assessed as lowest drug concentration resulting in aberrant hyphal growth after 48 hrs by broth microdilution method; format: functional; how it was run: as §2
# Aspergillus niger [22] = test: Antifungal activity against Aspergillus niger isolate 05-112-3701 assessed as lowest drug concentration resulting in aberrant hyphal growth after 48 hrs by broth microdilution method; format: functional; how it was run: as §2
# Aspergillus terreus [23] = test: Antifungal activity against Aspergillus terreus isolate 06-059-2428 assessed as lowest drug concentration resulting in aberrant hyphal growth after 48 hrs by broth microdilution method; format: functional; how it was run: as §2
# Aspergillus fumigatus [24] = test: Increase in metabolite production in Aspergillus fumigatus isolate 06-067-1639 assessed as lowest drug concentration required to increase >50% glycine betaine production after 48 hrs in presence of 2 % glucose by NMR spectroscopy; format: functional
# Aspergillus fumigatus [25] = test: Inhibition of metabolite production in Aspergillus fumigatus ATCC 204305 assessed as lowest drug concentration required to inhibit 50% malate production after 72 hrs in presence of 0.2 % glucose by NMR spectroscopy; format: functional; how it was run: as §3
# Aspergillus nidulans [26] = test: Inhibition of metabolite production in Aspergillus nidulans isolate 00-202661 assessed as lowest drug concentration required to inhibit 50% fumarate production after 72 hrs in presence of 2 % glucose by NMR spectroscopy; format: functional; how it was run: as §4
# Aspergillus flavus [27] = test: Antifungal activity against Aspergillus flavus isolate 05-314-1100 assessed as lowest drug concentration resulting in aberrant hyphal growth after 48 hrs by broth microdilution method; format: functional; how it was run: as §2
# Aspergillus nidulans [28] = test: Antifungal activity against Aspergillus nidulans isolate 00-202661 assessed as lowest drug concentration resulting in aberrant hyphal growth after 72 hrs by broth microdilution method; format: functional
# Aspergillus fumigatus [29] = test: Increase in metabolite production in Aspergillus fumigatus isolate 06-067-1639 assessed as paradoxical increase in glycine betain, fumarate, succinate level at 1 ug/ml after 48 hrs; format: functional, organism-based
compound,measurement,setting,value
CC[C@H](C)C[C@H](C)CCCCCCCCC(=O)N[C@H]1C[C@@H](O)[C@@H](NCCN)NC(=O)[C@@H]2[C@@H](O)CCN2C(=O)[C@H]([C@H](O)CCN)NC(=O)[C@H]([C@H](O)[C@@H](O)c2ccc(O)cc2)NC(=O)[C@@H]2C[C@@H](O)CN2C(=O)[C@H]([C@@H](C)O)NC1=O [CASPOFUNGIN],Activity,Aspergillus fumigatus [1],0.5 µg/mL
same,Activity,Aspergillus niger [2],0.5 µg/mL
same,Activity,Aspergillus flavus [3],0.03 µg/mL
same,Activity,Aspergillus nidulans [4],4 µg/mL
same,Activity,Aspergillus niger [5],0.25 µg/mL
same,Activity,Aspergillus fumigatus [6],0.03 µg/mL
same,Activity,Aspergillus niger [7],0.5 µg/mL
same,Activity,Aspergillus fumigatus [8],0.03 µg/mL
same,Activity,Aspergillus fumigatus [9],0.06 µg/mL
same,Activity,Aspergillus terreus [10],0.03 µg/mL
same,Activity,Aspergillus flavus [11],0.03 µg/mL
same,Activity,Aspergillus terreus [12],0.06 µg/mL
same,Activity,Aspergillus nidulans [13],4 µg/mL
same,Activity,Aspergillus fumigatus [14],inactive
same,Activity,Aspergillus fumigatus [15],0.5 µg/mL
same,Activity,Aspergillus fumigatus [16],Active
same,Activity,Aspergillus flavus [17],0.03 µg/mL
same,Activity,Aspergillus fumigatus [18],0.03 µg/mL
same,Activity,Aspergillus terreus [19],0.5 µg/mL
same,inhibition (INH),Aspergillus fumigatus [20],20%
same,Activity,Aspergillus fumigatus [21],0.03 µg/mL
same,Activity,Aspergillus niger [22],0.5 µg/mL
same,Activity,Aspergillus terreus [23],0.03 µg/mL
same,Activity,Aspergillus fumigatus [24],1 µg/mL
same,Activity,Aspergillus fumigatus [25],0.03 µg/mL
same,Activity,Aspergillus nidulans [26],2 µg/mL
same,Activity,Aspergillus flavus [27],0.03 µg/mL
same,Activity,Aspergillus nidulans [28],2 µg/mL
same,Activity,Aspergillus fumigatus [29],Active

# — ChEMBL document CHEMBL1137658, “Effect of caspofungin on metabolite profiles of Aspergillus species determined by nuclear magnetic resonance spectroscopy” (2007)
